These results are taken from ChEMBL document CHEMBL1139214, “Lyngbyastatin 4, a dolastatin 13 analogue with elastase and chymotrypsin inhibitory activity from the marine cyanobacterium Lyngbya confervoides” (J Nat Prod, 2007).

Activity calls are given as the source filed them. No cut-off for these calls is given here.

Experiment [1] can be described thus: Inhibition of bovine pancreatic alpha chymotrypsin. On the set-up: species or system Bos taurus. In outline: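 Bovine pancreatic α-chymotrypsin (1 mg/mL enzyme solution) in 50 mM Tris-HCl, 100 mM NaCl, 1 mM CaCl2, pH 7.8. Test solution added, then 2 mM N-succinyl-Gly-Gly-Phe-p-nitroanilide substrate solution. Absorbance increase at 405 nm followed for 30 min. Dose–response analysis, IC50 determined.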

The nature of experiment [2]: Inhibition of porcine pancreatic elastase. On the set-up: species or system Sus scrofa. In outline: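 Porcine pancreatic elastase (75 µg/mL enzyme solution) preincubated with compound in Tris-HCl, pH 8.0, at 30 °C for 20 min. Then 2 mM N-succinyl-Ala-Ala-Ala-p-nitroanilide substrate solution added. Absorbance increase at 405 nm read over 3–30 min. Dose–response analysis, IC50 determined.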

For experiment [3], the species on record is Sus scrofa. Kind of experiment: Selectivity for porcine elastase over porcine trypsin.
The species entered for a further experiment is Bos taurus. Description: Selectivity for bovine alpha chymotrypsin over bovine thrombin.
A short description of experiment [4]: Selectivity for bovine alpha chymotrypsin over human plasmin.
Experiment [5] is described as follows: Selectivity for bovine alpha chymotrypsin over porcine trypsin.
A short description of experiment [6]: Selectivity for porcine elastase over bovine thrombin.
Experiment [7] is filed under the species Sus scrofa. Kind of experiment: Inhibition of porcine pancreatic trypsin upto 30 uM. The gist of the method: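 Porcine pancreatic trypsin (1 mg/mL enzyme solution) in 50 mM Tris-HCl, 100 mM NaCl, 1 mM CaCl2, pH 7.8. Test solution added, then 2 mM Nα-benzoyl-DL-arginine 4-nitroanilide hydrochloride substrate solution. Absorbance increase at 405 nm followed for 30 min. Dose–response analysis.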

A further experiment deals with Prothrombin (Bos taurus) (UniProt P00735). Kind of experiment: Inhibition of bovine plasma thrombin upto 30 uM. The format is cell-free.
Experiment [8] can be described thus: Selectivity for porcine elastase over human plasmin.
Experiment [9] deals with Plasminogen (Homo sapiens) (UniProt P00747). Description: Inhibition of human plasma plasmin upto 30 uM. The class given is cell-free.
Sequence of Plasminogen (Homo sapiens) (P00747 97-580 limits assumed): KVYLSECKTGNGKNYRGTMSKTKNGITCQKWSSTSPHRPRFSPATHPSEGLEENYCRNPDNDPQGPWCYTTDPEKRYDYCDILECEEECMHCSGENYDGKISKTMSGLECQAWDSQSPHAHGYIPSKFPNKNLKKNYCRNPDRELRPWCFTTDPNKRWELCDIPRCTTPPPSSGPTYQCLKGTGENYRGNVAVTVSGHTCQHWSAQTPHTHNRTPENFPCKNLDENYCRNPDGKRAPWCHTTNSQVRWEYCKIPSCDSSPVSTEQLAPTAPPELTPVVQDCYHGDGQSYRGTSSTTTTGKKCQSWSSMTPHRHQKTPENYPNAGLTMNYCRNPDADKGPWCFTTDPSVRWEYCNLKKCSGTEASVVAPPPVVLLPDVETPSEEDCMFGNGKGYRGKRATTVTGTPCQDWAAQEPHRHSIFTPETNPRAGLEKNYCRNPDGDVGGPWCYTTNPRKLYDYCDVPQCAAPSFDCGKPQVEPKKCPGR
Sequence of Plasminogen (Homo sapiens) (P00747 581-810 limits assumed): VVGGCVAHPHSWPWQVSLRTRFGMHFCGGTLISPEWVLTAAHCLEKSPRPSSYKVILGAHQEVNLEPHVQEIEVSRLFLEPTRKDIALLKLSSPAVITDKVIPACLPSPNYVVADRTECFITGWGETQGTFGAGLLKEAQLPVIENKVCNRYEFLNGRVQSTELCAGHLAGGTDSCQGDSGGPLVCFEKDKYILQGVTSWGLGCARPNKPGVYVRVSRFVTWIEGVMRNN

Broadly, the IC50 is the midpoint of a concentration-inhibition curve. Read a high IC50 as weaker potency.

Turning to `C/C=C1\NC(=O)[C@@H](NC(=O)[C@H](CCc2ccc(O)cc2)NC(=O)[C@H](C)NC(=O)[C@H](O)COS(=O)(=O)O)[C@@H](C)OC(=O)[C@H](C(C)C)NC(=O)[C@H](Cc2ccc(O)cc2)N(C)C(=O)[C@H](Cc2ccccc2)N2C(=O)[C@H](CC[C@H]2O)NC1=O` [LYNGBYASTATIN 4], the IC50 in experiment [1] worked out at 300 nM; in [2] it was 30 nM. The Selectivity ratio is > 1000 in the experiment listed under Sus scrofa [3]; > 100 in the experiment listed under Bos taurus; > 100 in experiment [4]; > 100 in experiment [5]; > 1000 in [6]; > 1000 in experiment [8]. The outcome (in the experiment listed under Sus scrofa [7]; on Prothrombin (Bos taurus); in experiment [9]) was inactive.
